The list is not random: actives were taken first. Their share in the collection is about 4%.
CHO parental Ca: ATP-evoked calcium signal inhibitors, parental CHO, primary screen, counter-screen for OX1R antagonist project, cell-based, fluorescence, Fluo-8 calcium dye; parental CHO-K1, ATP-induced calcium, Fluo-8 fluorescence; inhibition, % at 5.6 µM; 330,000 tested, 0.63% active;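 active = inhibition above that plate's mean sample inhibition plus 3 SD, cut at about 26% in these data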
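Measured by: calcium-sensitive Fluo-8 fluorescence / Test system: CHO parental line / Controls: ATP-challenged DMSO wells low, unchallenged DMSO wells high / Measure: % inhibition / Compound: single nominal dose of 5.6 µM per compound / Replicates: single well per compound, no replicates / Reagent: ATP as calcium-mobilizing challenge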
TAAR1 antag: human TAAR1 antagonists, primary screen, Fluo-8 calcium fluorescence, CHO RD-HGA16 cells; Trace amine-associated receptor 1 (Homo sapiens), Q96RJ0; antagonist; inhibition, % at 3 µM; 360,000 tested, 1.5% active;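 active = inhibition above a per-plate cutoff, the mean inhibition of test compounds on that plate plus 3 SD, cut at about 49% in these data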
Target sequence (Q96RJ0 whole entry, looked up): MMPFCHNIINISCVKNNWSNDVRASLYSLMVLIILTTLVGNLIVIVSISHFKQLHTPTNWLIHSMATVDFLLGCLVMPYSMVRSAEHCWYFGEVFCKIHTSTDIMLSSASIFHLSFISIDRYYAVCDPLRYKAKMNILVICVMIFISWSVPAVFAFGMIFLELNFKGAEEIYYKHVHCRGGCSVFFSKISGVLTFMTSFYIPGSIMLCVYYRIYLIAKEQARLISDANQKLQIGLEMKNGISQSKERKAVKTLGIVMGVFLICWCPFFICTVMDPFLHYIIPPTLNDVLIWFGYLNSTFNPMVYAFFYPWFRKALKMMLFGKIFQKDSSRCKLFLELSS
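Assay system: RD-HGA16 CHO cells with stable hTAAR1 and Gα16 / Reagent: EC80 β-phenethylamine stimulus / Doses: 3 µM, single point / Timing: dye loading 75 min at 37 °C, then 30 min room temperature / Measured by: Fluo-8 intracellular calcium dye fluorescence, real-time kinetic reads / Controls: vehicle wells and EC80 agonist wells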
OX1R antag-1: antagonists of human orexin 1 receptor (OX1R); OX1R-expressing cells, FRET antagonist read-out; inhibition, % at 6.6 µM; 330,000 tested, 1.8% active; AID 485270, 2010; in the data active = inhibition mostly above about 38%, no sharp cut-off; inactive = mostly below about 40%
Target sequence (O43613 whole entry, looked up): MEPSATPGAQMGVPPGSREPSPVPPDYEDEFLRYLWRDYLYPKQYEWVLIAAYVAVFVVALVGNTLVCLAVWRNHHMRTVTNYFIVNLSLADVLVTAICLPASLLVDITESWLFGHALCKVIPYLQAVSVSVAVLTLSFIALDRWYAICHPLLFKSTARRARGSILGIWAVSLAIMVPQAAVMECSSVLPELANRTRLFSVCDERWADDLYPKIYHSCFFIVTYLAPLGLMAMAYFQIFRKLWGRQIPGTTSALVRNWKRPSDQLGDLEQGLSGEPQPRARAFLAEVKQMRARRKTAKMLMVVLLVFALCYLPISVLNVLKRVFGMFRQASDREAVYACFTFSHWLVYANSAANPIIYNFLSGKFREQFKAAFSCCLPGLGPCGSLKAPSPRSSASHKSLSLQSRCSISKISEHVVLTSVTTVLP
OX1R antag-2: OX1R (HCRTR1) antagonists, primary screen, fluorescence, CHO/OX1R cells, Fluo-8 calcium, orexin A; Orexin/Hypocretin receptor type 1 (Homo sapiens), O43613; Fluo-8 calcium fluorescence; inhibition, % at 5 µM; 330,000 tested, 0.43% active; AID 434989, 2010;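 active = inhibition above its plate's threshold, mean inhibition of all tested compounds on the plate plus 3 SD, cut at about 37% in these data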
NTR1 ag: agonists of human NTR1, primary screen, imaging, U2OS cells, beta-arrestin-GFP, high content; 330,000 tested, 0.17% active; AID 493036, 2011; NTR1-U2OS beta-arrestin-GFP spot imaging, agonist mode; activation, % at 20 µM; Neurotensin receptor type 1 (Homo sapiens), P30989;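 active = activation at or above 40% of the spot to cytoplasm intensity ratio, with at least 20 cells analyzed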
TAAR1 ag: human TAAR1 agonists, primary screen, Fluo-8 calcium fluorescence, CHO RD-HGA16 cells. 360,000 tested, 0.99% active. AID 624467, 2012. vehicle wells 0%, saturating PEA agonist 100%. activation, % at 3 µM;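 active = activation above the mean activation of all test compounds in the run plus 3 SD, cut at about 38% in these data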
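Repeats: no replicates (n 1) | Material: CHO-derived RD-HGA16 cells with stable Gα16 and human TAAR1 | Technique: Kinetic Fluo-8 calcium fluorescence | Schedule: 17-24 h seeding, 75 min 37 °C dye, 30 min RT | Evaluation: % activation from peak over basal fluorescence ratio, DMSO-to-PEA scaled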
OX1R HTRF conf: OX1R (HCRTR1) antagonists, confirmation, cell-based, HTRF; shares compounds with OX1R antag-1; OX1R-expressing cells, HTRF antagonist assay; inhibition, % at 6.6 µM; 1,800 tested, 49% active; AID 492964, 2010; in the data active = inhibition above about 55%;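 also: CHO cells expressing OX1R stimulated with orexin A at about EC80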
CHO-K1 HTRF cnt: signal inhibition in parental CHO-K1 cells, counter-screen for OX1R antagonist project, cell-based, HTRF; 1,800 tested, 48% active; shares compounds with OX1R antag-1; inhibition, % at 6.6 µM; AID 493232, 2011; HTRF counterscreen; in the data active = inhibition above about 17%
NTR1 ag conf: NTR1 agonists, single-dose retest, confirmation, imaging, U2OS cells, beta-arrestin-GFP, single concentration; 480 tested, 38% active; NTR1-U2OS beta-arrestin-GFP translocation imaging; activation, % at 20 µM; shares compounds with NTR1 ag; AID 504550, 2011;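 active = mean activation at 20 µM of at least 40%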
TAAR1 nonsel count: nonselective antagonists in TAAR1 counter-screen cells, counter-screen for hTAAR1 antagonist project, cell-based, fluorescence, calcium; shares compounds with TAAR1 antag; counterscreen cell line, antagonist mode; inhibition, % at 3 µM; 2,400 tested, 77% active; AID 651780, 2012; in the data active = inhibition above about 22%;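 also: CHO-Ga16 host cells stimulated with ATP at an EC80 level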
TAAR1 ant conf: human TAAR1 antagonists, retest of hits, confirmation, cell-based, fluorescence | shares compounds with TAAR1 antag | TAAR1-expressing cells, fluorescence antagonist read-out | inhibition, % at 3 µM | 2,400 tested, 40% active; in the data active = inhibition above about 49%;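 also: CHO-Ga16 host cells challenged with agonist PEA near its EC80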
Ga16 nonsel ag: calcium activation in Ga16-expressing cells, counter-screen for TAAR1 antagonist project, cell-based, fluorescence | activation, % at 3 µM | 2,400 tested, 18% active | AID 651953, 2012 | shares compounds with TAAR1 antag | agonist counterscreen; in the data active = activation above about 12%
TAAR1 ag counter: TAAR1 activation by candidate antagonists – cell-based, fluorescence, counter-screen for TAAR1 antagonist project | AID 651955, 2012 | hTAAR1 cell line, agonist mode | activation, % at 3 µM | shares compounds with TAAR1 antag | 2,400 tested, 2% active; in the data active = activation above about 37%;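 also: CHO cells stably expressing TAAR1 with calcium dye readout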
Large screens that a line does not name were inactive (follow-up assays come after a bar, where shown).

CCOC(=O)c1cc2c(=O)n3ccccc3nc2n(CCCOC)c1=NC(=O)c1ccncc1	OX1R antag-1 84.8 | OX1R HTRF conf inactive | CHO-K1 HTRF cnt 32.7
COc1cc(OC)cc(C(=O)Nc2ccc(-c3nc4ccccc4o3)cc2)c1	TAAR1 antag 64, OX1R antag-1 86 | OX1R HTRF conf inactive | CHO-K1 HTRF cnt inactive | TAAR1 nonsel count 26 | TAAR1 ant conf inactive | Ga16 nonsel ag inactive | TAAR1 ag counter inactive
CCOC(=O)c1c(C)[nH]c(C(=O)OCC(=O)Nc2sccc2C(N)=O)c1C	TAAR1 antag 72, OX1R antag-1 99, NTR1 ag 44 | OX1R HTRF conf 64 | CHO-K1 HTRF cnt inactive | NTR1 ag conf 41 | TAAR1 nonsel count 39 | TAAR1 ant conf 53 | Ga16 nonsel ag 17 | TAAR1 ag counter inactive
COc1ccc(-c2oc3ccc(N4CCOCC4)cc3c2C#CCO)cc1	TAAR1 antag 58, OX1R antag-1 81 | OX1R HTRF conf inactive | CHO-K1 HTRF cnt inactive | TAAR1 nonsel count 23 | TAAR1 ant conf inactive | Ga16 nonsel ag inactive | TAAR1 ag counter inactive
Cn1c(CNC(=O)CNC(=O)c2ccc(C(C)(C)C)cc2)cc(=O)n(C)c1=O	none
O=C(c1cc(COc2c(F)cccc2F)on1)N(Cc1ccccc1)CC1CC1	none
O=Nc1c(-c2c(O)[nH]c3cc(Br)ccc23)[nH]c2ccccc12	TAAR1 antag 50, OX1R antag-1 98 | OX1R HTRF conf 79 | CHO-K1 HTRF cnt 26 | TAAR1 nonsel count inactive | TAAR1 ant conf inactive | Ga16 nonsel ag inactive | TAAR1 ag counter inactive
COc1cccc(Cn2nc3c4cc(F)ccc4n(Cc4ccc(F)cc4)cc-3c2=O)c1	none
O=[N+]([O-])c1cccc2c(N3CCCC3)ccnc12	OX1R antag-1 131.6 | OX1R HTRF conf 61.2 | CHO-K1 HTRF cnt 101.1
NS(=O)(=O)OCCCc1ccc(C(F)(F)F)cc1	none
CCOC(=O)[C@]12CCC=C1N(Cc1ccco1)C(=O)[C@H](CC(=O)NCCCCc1ccccc1)C2	none (no result: CHO parental Ca, OX1R antag-1, OX1R antag-2, NTR1 ag)
O=C(NNc1c2ccccc2nc2ccccc12)c1ccc(O)cc1O	TAAR1 antag 60.7, OX1R antag-1 102.5 | OX1R HTRF conf 84.3 | CHO-K1 HTRF cnt 19.6
CCCCN(C)Cc1c(O)ccc2c(-c3ccccc3)cc(=O)oc12	OX1R antag-1 85.1 | OX1R HTRF conf inactive | CHO-K1 HTRF cnt inactive
COCCCNC(=O)/C=C1\Sc2ccccc2N(Cc2ccccc2F)C1=O	OX1R antag-1 85.6 | OX1R HTRF conf 76.6 | CHO-K1 HTRF cnt inactive
CO/N=C/NC(=O)NOCc1ncc(C(F)(F)F)cc1Cl	none
O=[N+]([O-])c1ccc(N2CCN(CCOCCO)CC2)c([N+](=O)[O-])c1	OX1R antag-1 85 | OX1R HTRF conf inactive | CHO-K1 HTRF cnt 39
COc1cc(OC)c2cc(C(=O)N/N=C/c3cccc(OC)c3O)[nH]c2c1	OX1R antag-1 77, NTR1 ag 60 | OX1R HTRF conf 72 | CHO-K1 HTRF cnt inactive | NTR1 ag conf 73
COC(=O)c1ccccc1NC(=O)CCCCCn1nnc2ccccc2c1=O	none
Cc1ccc(C(=O)C(C)OC(=O)Cn2[nH]c(=O)c3ccccc3c2=O)cc1C (stereo unspecified)	none
O=C(Nc1ccc([N+](=O)[O-])cc1)c1ccccc1	none
N#C/C(=N\Nc1ccc([N+](=O)[O-])cc1)C(N)=S	OX1R antag-1 90 | OX1R HTRF conf 64 | CHO-K1 HTRF cnt 51
CCC1(c2ccc(Cl)cc2)NC(=O)N(CC(=O)N2CCN(C(=O)c3ccco3)CC2)C1=O (stereo unspecified)	none
N#CC1=C(N)Oc2c(ccc3cccnc23)C1c1cccnc1 (stereo unspecified)	OX1R antag-1 96.1 | OX1R HTRF conf inactive | CHO-K1 HTRF cnt inactive
O=C(NNc1c2ccccc2nc2ccccc12)c1ccccc1O	TAAR1 antag 54, OX1R antag-1 84, NTR1 ag 50 | OX1R HTRF conf 61 | CHO-K1 HTRF cnt inactive | NTR1 ag conf inactive
N#Cc1ccc(OCC(=O)Nc2ccc(S(=O)(=O)N3CCOCC3)cc2)cc1	none
Cc1ccc(N)c([N+](=O)[O-])c1	none
COc1ccc(CCNC(=O)COc2ccc(S(=O)(=O)N3CCOCC3)cc2)cc1	none
CCOC(=O)C1CSCCS(=O)(=O)N1Cc1cccc(Cl)c1 (stereo unspecified)	none (no result: CHO parental Ca, OX1R antag-1, OX1R antag-2, NTR1 ag)
CNc1nc(N2CCc3ccccc32)ncc1F	OX1R antag-1 89 | OX1R HTRF conf 83 | CHO-K1 HTRF cnt inactive
CC(C)[C@H](NC(=O)[C@@H](N)Cc1ccccc1)C(=O)N1CCC2CCN(Cc3ccccc3)CC21 (stereo partly specified)	none (no result: CHO parental Ca, OX1R antag-1, OX1R antag-2, NTR1 ag)
CCOc1ccc(/C=C2\SC(=S)N(NS(=O)(=O)c3ccccc3)C2=O)cc1OC	TAAR1 antag 75, OX1R antag-1 78 | OX1R HTRF conf inactive | CHO-K1 HTRF cnt 24 | TAAR1 nonsel count 23 | TAAR1 ant conf 53 | Ga16 nonsel ag inactive | TAAR1 ag counter inactive
